Test results from ChEMBL document CHEMBL1129688, “ATP-citrate lyase as a target for hypolipidemic intervention. Design and synthesis of 2-substituted butanedioic acids as novel, potent inhibitors of the enzyme” (J Med Chem, 1996).

What was measured:
[1] = target: T1, ATP-citrate synthase (Rattus norvegicus, UniProt P16638); experiment: Inhibitory activity against rat ATP-citrate lyase activity by the […] dehydrogenase catalyzed reduction of oxaloacetate by NADH.
T1 sequence (P16638 whole entry): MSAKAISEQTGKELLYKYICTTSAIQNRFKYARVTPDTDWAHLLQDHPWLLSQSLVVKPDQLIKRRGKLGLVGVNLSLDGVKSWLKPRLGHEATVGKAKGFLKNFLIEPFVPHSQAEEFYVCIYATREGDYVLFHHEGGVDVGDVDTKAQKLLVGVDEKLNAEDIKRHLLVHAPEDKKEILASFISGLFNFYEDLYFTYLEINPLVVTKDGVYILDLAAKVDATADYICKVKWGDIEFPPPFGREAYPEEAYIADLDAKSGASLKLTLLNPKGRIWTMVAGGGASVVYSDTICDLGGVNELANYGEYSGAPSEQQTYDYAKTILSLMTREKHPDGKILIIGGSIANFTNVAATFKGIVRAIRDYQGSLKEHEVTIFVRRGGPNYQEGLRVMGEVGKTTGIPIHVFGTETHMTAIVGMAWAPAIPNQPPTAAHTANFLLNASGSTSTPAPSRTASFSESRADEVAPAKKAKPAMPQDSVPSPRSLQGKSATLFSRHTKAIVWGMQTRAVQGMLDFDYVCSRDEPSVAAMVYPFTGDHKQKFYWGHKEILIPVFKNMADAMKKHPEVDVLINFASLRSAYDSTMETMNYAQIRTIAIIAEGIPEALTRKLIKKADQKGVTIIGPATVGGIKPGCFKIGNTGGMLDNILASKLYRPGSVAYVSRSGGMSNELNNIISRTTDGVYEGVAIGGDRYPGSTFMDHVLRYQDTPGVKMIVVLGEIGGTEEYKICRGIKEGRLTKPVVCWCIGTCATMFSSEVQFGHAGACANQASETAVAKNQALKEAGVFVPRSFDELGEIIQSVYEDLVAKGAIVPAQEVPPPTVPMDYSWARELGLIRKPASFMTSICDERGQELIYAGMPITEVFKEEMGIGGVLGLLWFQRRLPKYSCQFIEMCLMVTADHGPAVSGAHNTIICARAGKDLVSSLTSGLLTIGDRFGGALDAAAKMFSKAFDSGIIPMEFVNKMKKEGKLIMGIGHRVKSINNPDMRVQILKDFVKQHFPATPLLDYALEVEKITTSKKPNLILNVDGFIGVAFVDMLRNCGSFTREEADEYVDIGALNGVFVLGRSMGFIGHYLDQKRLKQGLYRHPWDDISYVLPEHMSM
In short: (§1)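 Purified rat ACL or recombinant human ACL was assayed by coupling oxaloacetate formation to malate dehydrogenase reduction with NADH. Buffer: Tris 100 mM pH 8.0, MgCl2 10 mM, KCl 10 mM, DTT 10 mM, plus ATP and NADH. CoA was 200 μM, and citrate was added to 100 μM (its Km) to start the reaction. A340 decrease was followed over 20 min. Ki came from fitting v = Vmax/(2 + [I]/Ki), assuming citrate-competitive inhibition.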

[2] = target: T1, ATP-citrate synthase; experiment: Inhibition of recombinant ATP-Citrate Lyase activity as […] dehydrogenase catalyzed reduction of oxaloacetate by NADH; details: in the assay text read “purified rat ATP-Citrate Lyase” for “recombinant ATP-Citrate Lyase”; in short: as §1
[3] = target: T2, ATP-citrate synthase (Homo sapiens, UniProt P53396); experiment: (§2) Inhibitory activity against human recombinant ATP-Citrate Lyase activity was measured by the […] dehydrogenase catalyzed reduction of oxaloacetate by NADH; in short: as §1
T2 sequence (P53396 whole entry): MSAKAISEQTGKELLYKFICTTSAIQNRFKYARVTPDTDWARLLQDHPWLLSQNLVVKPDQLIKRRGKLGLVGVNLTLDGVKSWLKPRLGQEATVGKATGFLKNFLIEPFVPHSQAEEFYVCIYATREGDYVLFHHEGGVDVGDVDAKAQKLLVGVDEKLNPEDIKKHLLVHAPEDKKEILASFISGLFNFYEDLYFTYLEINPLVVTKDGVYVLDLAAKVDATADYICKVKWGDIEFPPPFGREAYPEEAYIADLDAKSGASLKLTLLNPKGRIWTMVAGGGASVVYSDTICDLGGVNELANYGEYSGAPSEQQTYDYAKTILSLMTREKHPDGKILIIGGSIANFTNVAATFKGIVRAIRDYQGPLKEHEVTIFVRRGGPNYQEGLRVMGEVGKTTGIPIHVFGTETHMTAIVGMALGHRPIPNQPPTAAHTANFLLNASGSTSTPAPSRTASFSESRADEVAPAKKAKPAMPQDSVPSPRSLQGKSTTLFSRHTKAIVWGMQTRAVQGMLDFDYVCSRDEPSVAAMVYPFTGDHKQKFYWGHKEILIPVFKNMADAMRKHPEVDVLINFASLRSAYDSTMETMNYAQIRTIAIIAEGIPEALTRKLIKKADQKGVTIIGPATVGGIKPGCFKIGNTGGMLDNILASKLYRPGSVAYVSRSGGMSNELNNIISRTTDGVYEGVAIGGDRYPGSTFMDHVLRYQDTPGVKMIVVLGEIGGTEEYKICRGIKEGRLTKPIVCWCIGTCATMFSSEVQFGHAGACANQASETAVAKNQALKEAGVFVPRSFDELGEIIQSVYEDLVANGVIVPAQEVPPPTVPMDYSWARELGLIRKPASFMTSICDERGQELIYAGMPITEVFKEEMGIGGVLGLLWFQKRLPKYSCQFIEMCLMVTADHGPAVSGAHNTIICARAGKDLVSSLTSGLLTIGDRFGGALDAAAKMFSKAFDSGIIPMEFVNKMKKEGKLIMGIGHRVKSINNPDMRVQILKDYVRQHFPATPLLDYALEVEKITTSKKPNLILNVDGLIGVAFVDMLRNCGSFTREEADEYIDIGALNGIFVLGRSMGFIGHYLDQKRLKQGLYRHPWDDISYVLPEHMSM

[4] = target: T3, ATP-citrate synthase (Homo sapiens) (UniProt P53396); experiment: as §2; details: concentration not given here; in short: as §1
T3 sequence (whole entry): T2 sequence (P53396 whole entry)

[5] = tested on: HepG2; experiment: Percent control of ATP levels in human hepatoma cell line HepG2 at 1000 uM concentration; format: functional
In short: (§3)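 Serum-starved HepG2 cells (grown to 80–90% confluence in DMEM/10% FCS, then overnight without serum) were exposed to vehicle or compound at the stated final concentration for 2.5 h. Cellular ATP was then measured as a toxicity check and expressed as % of vehicle control.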

[6] = tested on: HepG2; experiment: Percent reduction of cholesterol synthesis in human hepatoma cell line HepG2 at 10 uM concentration; format: functional; design: scale not given: the % may be the effect or the level left
In short: (§4)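 HepG2 cells were grown in DMEM with Hepes, bicarbonate, glutamine and 10% FCS to 80–90% confluence, then kept overnight serum-free. Vehicle or compound was added at the stated final concentration for 2.5 h. ³H2O (71 μCi/mmol) was present for the final 90 min. Synthesis rates came from ³H incorporated into cellular cholesterol or fatty acids, relative to vehicle control.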

[7] = tested on: HepG2; experiment: Percent reduction of fatty acid synthesis in human hepatoma cell line HepG2 at 1000 uM concentration; format: functional; in short: as §4
[8] = tested on: HepG2; experiment: Percent reduction of fatty acid synthesis in human hepatoma cell line HepG2 at 10 uM concentration; format: functional; design: scale not given: the % may be the effect or the level left; in short: as §4
[9] = tested on: HepG2; experiment: Percent control of ATP levels in human hepatoma cell line HepG2 at 10 uM concentration; format: functional; in short: as §3
[10] = tested on: HepG2; experiment: Percent reduction of cholesterol synthesis in human hepatoma cell line HepG2 at 1000 uM concentration; format: functional; in short: as §4

SMILES | Ki [1] | other results
O=C(O)CC(O)(CSCCCCCCc1ccc(F)cc1)C(=O)O (stereo not drawn) | 120 µM | 
O=C(O)CC(O)(CSCCCCCCc1cccc(Cl)c1Cl)C(=O)O (stereo not drawn) | 7.3 µM | 
O=C(O)CC(O)(CSCCCCCCc1ccccc1Cc1ccccc1)C(=O)O (stereo not drawn) |  | Ki [2]: 94 µM
O=C(O)CC(O)(CSCCCCCCc1c(Cl)cncc1Cl)C(=O)O (stereo not drawn) |  | Ki [3]: 121 µM
O=C(O)CC(O)(CCSCCCCCc1ccc(Cl)cc1Cl)C(=O)O (stereo not drawn) | 2.9 µM | 
O=C(O)CCCSCCCCCCc1ccc(Cl)cc1Cl | 25 µM | 
O=C(O)CC(O)(CC(=O)CCCCCc1ccc(Cl)cc1Cl)C(=O)O (stereo not drawn) | 25 µM | 
O=C(O)CC(O)(CSCCCCCOc1ccc(Cl)cc1Cl)C(=O)O (stereo not drawn) | 67 µM | 
O=C(O)CC(O)(CSCCCCCCc1cccnc1)C(=O)O (stereo not drawn) |  | inhibition [4]: 35%
O=C(O)CC(O)(CC(=O)CCCCCCc1ccc(Cl)cc1Cl)C(=O)O (stereo not drawn) | 1.2 µM | Control [5]: 107%; Control [6]: 108%; Fatty acid synthesis (% of vehicle control) [7]: 102%; Control [8]: 98%; Control [9]: 102%; Cholesterol synthesis (% of vehicle control) [10]: 102%
O=C(O)CC(CSCCCCC[S+]([O-])c1ccc(Cl)cc1Cl)C(=O)O (stereo not drawn) | 131 µM | 
COc1ccc(CCCCCCSCC(O)(CC(=O)O)C(=O)O)cc1 (stereo not drawn) |  | Ki [2]: 280 µM
O=C(O)CC(O)(CSCCCCCS(=O)(=O)c1ccc(Cl)cc1Cl)C(=O)O (stereo not drawn) | 64 µM | 
O=C(O)CC(O)(CSCCCC/C=C\c1ccc(Cl)cc1Cl)C(=O)O (stereo not drawn) | 7.4 µM | 
O=C(O)CC(O)(CSCCCCCc1ccc(-c2ccccc2)cc1)C(=O)O (stereo not drawn) | 226 µM | 
O=C(O)CC(O)(CSCCCCCc1ccccc1-c1ccccc1)C(=O)O (stereo not drawn) | 21 µM | 
O=C(O)CC(O)(CSCCCCCCc1ccncc1)C(=O)O (stereo not drawn) |  | inhibition [4]: 20%
O=C(O)CC(O)(CSCCCCCCCc1ccc(Cl)cc1Cl)C(=O)O (stereo not drawn) | 7.2 µM | 
O=C(O)CC(O)CSCCCCCCc1ccc(Cl)cc1Cl (stereo not drawn) | 88 µM | 
O=C(O)CC(O)(CSCCCCCCc1ccccc1-c1ccccc1)C(=O)O (stereo not drawn) | 18 µM | 
O=C(O)CC(O)(CCCCCCCCc1ccc(Cl)cc1Cl)C(=O)O (stereo not drawn) | 2.9 µM | 
O=C(O)CC(O)(CSCCCc1ccc(Cl)cc1Cl)C(=O)O (stereo not drawn) |  | Ki [2]: 390 µM
O=C(O)CC(O)(CSCCCCCCc1cccc2ccccc12)C(=O)O (stereo not drawn) |  | Ki [2]: 63 µM
O=C(O)CC(O)(CSCCCCCCCCCc1ccc(Cl)cc1Cl)C(=O)O (stereo not drawn) | 300 µM | 
O=C(O)CC(O)(CCCCCCCc1ccc(Cl)cc1Cl)C(=O)O (stereo not drawn) | 10.5 µM | 
O=C(O)CC(O)(CSCCCCCCc1ccc(C(=O)O)cc1)C(=O)O (stereo not drawn) | 420 µM | 

SMILES | Ki [1] | other results
O=C(O)CC(O)(CSCCc1ccc(Cl)cc1Cl)C(=O)O (stereo not drawn) |  | Ki [2]: 480 µM
O=C(O)CC(O)(CSCc1ccc(Cl)cc1Cl)C(=O)O (stereo not drawn) | 410 µM | 
O=C(O)CC(O)(CSCCCCCCc1ccccc1Cl)C(=O)O (stereo not drawn) | 69 µM | 
O=C(O)CC(O)(CSCCCCCCc1c(Cl)cccc1Cl)C(=O)O (stereo not drawn) | 76 µM | 
O=C(O)CC(O)(CSCCCCCNc1ccc(Cl)cc1Cl)C(=O)O (stereo not drawn) | 12 µM | 
O=C(O)CC(CSCCCCCCc1ccc(Cl)cc1Cl)C(=O)O (stereo not drawn) | 2.6 µM | 
O=C(O)CC(O)(CSCCCCCCc1ccc(Br)cc1)C(=O)O (stereo not drawn) | 31 µM | 
O=C(O)CC(O)(CSCCCCCC(=O)c1ccc(Cl)cc1Cl)C(=O)O (stereo not drawn) | 130 µM | 
O=C(O)CC(O)(CSCCCCCc1ccccc1)C(=O)O (stereo not drawn) | 490 µM | 
O=C(O)CC(O)(CSCCCCCCc1ccccc1[N+](=O)[O-])C(=O)O (stereo not drawn) |  | Ki [2]: 75 µM
NS(=O)(=O)c1ccc(CCCCCCSCC(O)(CC(=O)O)C(=O)O)cc1 (stereo not drawn) | 500 µM | 
O=C(O)CC(O)(CSCCCCCCc1ccc(O)cc1)C(=O)O (stereo not drawn) | 420 µM | 
O=C(O)CC(O)(CSCCCC/C=C/c1ccc(Cl)cc1Cl)C(=O)O (stereo not drawn) | 33 µM | 
O=C(O)CC(O)(CSCCCCCCc1ccc(Cl)c(Cl)c1)C(=O)O (stereo not drawn) | 110 µM | 
O=C(O)CC(O)(CSCCCCCCc1ccc2ccccc2c1)C(=O)O (stereo not drawn) |  | Ki [2]: 93 µM
CN(CCCCSCC(O)(CC(=O)O)C(=O)O)S(=O)(=O)c1ccc(Cl)cc1Cl (stereo not drawn) | 178 µM | 
O=C(O)CC(O)(CSCCCCCCc1cccc(Cl)c1)C(=O)O (stereo not drawn) | 150 µM | 
O=C(O)CC(O)(CSCCCc1ccc2ccccc2c1)C(=O)O (stereo not drawn) |  | Ki [3]: 300 µM
O=C(O)CC(O)(CSCCCCNS(=O)(=O)c1ccc(Cl)cc1Cl)C(=O)O (stereo not drawn) | 175 µM | 
O=C(O)CC(O)(CSCCCCCSc1ccc(Cl)cc1Cl)C(=O)O (stereo not drawn) | 10 µM | 
O=C(O)CC(O)(CSCCCCCCc1ccc(Cl)cc1)C(=O)O (stereo not drawn) | 71 µM | 
O=C(O)CC(O)(CSCCCCCCc1ccc(-c2ccccc2)cc1)C(=O)O (stereo not drawn) | 38 µM | 
O=C(O)CC(O)(CSCCCCCCc1c(Cl)cc(Cl)cc1-c1ccccc1)C(=O)O (stereo not drawn) |  | Ki [2]: 10 µM
Cc1ccc(CCCCCCSCC(O)(CC(=O)O)C(=O)O)c(C)c1 (stereo not drawn) |  | Ki [2]: 160 µM
O=C(O)CC(O)(CSCCCCCCc1ccc(F)cc1F)C(=O)O (stereo not drawn) |  | Ki [2]: 270 µM
O=C(O)CC(O)(CSCCCCCCc1ccccn1)C(=O)O (stereo not drawn) |  | inhibition [4]: 30%
